In the library only some 3.3% were active in any assay of this set; here they are far more common.
sPLA2-III inh: Blocks human group III sPLA2 activity; Q9NZ20; inhibition, % at 12.2 µM; QFRET BODIPY PC-A2 liposome hydrolysis, fluorescence; 0.56% of 370,000 active; AID 743126;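 active = inhibition above mean plus 3 SD of compounds lying within the high and low control bounds, cut at about 19% in these data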;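 also: 0% = median of test compound wells and 100% = no enzyme DMSO wells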
Arrestin-AP2 inh: blocks beta-arrestin peptide binding to AP2 adaptin; AID 504490; 0.31% of 340,000 active; inhibition, % at 10 µM; FITC-arrestin peptide / GST-AP2 beads, flow cytometry; AP2 beta2 appendage carries R879A mutation;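 active = inhibition above a set limit, near 3 SD of compounds lacking own fluorescence, cut at about 54% in these data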;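 also: plate controls were DMSO wells for no effect and 5 µM unlabelled arrestin peptide for full effect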
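Test system: GST-tagged AP2 beta2-adaptin appendage (R879A) on 4 µm glutathione beads; also added: fluorescein-tagged arrestin peptide at 50 nM final; timing: 12 min plus 1 h, RT; signal: flow cytometry, FL1 (488/535 nm); read-out: percent drop in bead-associated FITC signal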
PfM18AAP inh: PfM18AAP enzyme inhibition; 1.2% of 290,000 active; inhibition, % at 7.35 µM; recombinant PfM18AAP, H-Glu-NHMec fluorogenic cleavage; AID 1822;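 active = inhibition above the campaign mean inhibition over all tested compounds plus 3 SD, cut at about 28% in these data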;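 also: 0% = plate median of test compound wells and 100% = 2 mM ZnCl2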
Lipid droplet: hepatic lipid droplet formation modulation; AML12 mouse hepatocytes, oleate lipid droplets, BODIPY imaging; inhibition, % at 6.5 µM; 0.4% of 240,000 active; AID 1656;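 active = lipid droplet intensity inhibited by at least 50%, with more than 500 cells counted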
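Assay system: AML12 mouse liver cells | Compound: 6.5 µM single-point dosing | Schedule: Overnight exposure | Technique: Fluorescence imaging, 20x objective, two fields per well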
HTR2A ag: agonists of mouse serotonin 5-HT2A receptor (HTR2A); P35363; CHO-K1 mHTR2A beta-arrestin complementation, luminescence; percent of 30 µM serotonin response; activation, % at 7.6 µM; 0.66% of 360,000 active; AID 624169;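 active = activation above a run cutoff, the mean activation of all tested compounds plus 3 SD, cut at about 14% in these data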;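 also: 0% = plate median of compound wells and 100% = 30 µM serotonin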
NRP1-CendR mod: alters CendR peptide binding to human NRP-1; FAM-RPARPAR peptide binding to NRP-1, fluorescence polarization; inhibition, % at 25 µM; 0.85% of 360,000 active; AID 602438;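 active = inhibition or corrected inhibition above about 18%, plus a signal ratio from 0.5 to 1.5, limit read from the data, passing the limit was not always enough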
Target sequence (O14786 whole entry, looked up): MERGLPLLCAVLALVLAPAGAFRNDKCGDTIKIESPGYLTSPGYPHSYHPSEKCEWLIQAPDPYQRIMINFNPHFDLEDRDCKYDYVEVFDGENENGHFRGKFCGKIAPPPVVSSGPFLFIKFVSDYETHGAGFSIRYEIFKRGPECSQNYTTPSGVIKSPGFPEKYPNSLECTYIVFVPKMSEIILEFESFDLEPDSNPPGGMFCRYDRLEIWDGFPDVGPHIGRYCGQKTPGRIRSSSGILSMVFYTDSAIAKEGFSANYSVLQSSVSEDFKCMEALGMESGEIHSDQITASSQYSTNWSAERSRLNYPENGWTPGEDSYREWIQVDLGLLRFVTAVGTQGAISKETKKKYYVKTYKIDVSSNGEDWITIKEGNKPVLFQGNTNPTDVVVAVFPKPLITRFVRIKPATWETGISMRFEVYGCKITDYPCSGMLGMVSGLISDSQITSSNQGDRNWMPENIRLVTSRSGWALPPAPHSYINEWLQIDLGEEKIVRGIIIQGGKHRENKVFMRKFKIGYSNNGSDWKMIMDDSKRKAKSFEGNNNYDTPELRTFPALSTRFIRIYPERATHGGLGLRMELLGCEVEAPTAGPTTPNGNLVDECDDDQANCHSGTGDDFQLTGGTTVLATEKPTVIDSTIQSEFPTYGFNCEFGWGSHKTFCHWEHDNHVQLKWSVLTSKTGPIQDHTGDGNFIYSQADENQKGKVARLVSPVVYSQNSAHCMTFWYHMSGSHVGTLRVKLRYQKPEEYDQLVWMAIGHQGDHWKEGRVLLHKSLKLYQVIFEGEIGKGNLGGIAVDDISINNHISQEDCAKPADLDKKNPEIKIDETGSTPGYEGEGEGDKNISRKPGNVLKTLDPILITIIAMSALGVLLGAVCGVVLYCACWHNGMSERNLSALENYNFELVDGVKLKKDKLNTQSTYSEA
Lipid drop inh: hepatic lipid droplet formation inhibition, confirmed | shares compounds with Lipid droplet | AML12 mouse hepatocytes, BODIPY lipid droplet imaging; droplets induced with 100 µM oleic acid | inhibition, % at 5.2 µM | 65% of 870 active | AID 463183;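 active = inhibition of lipid droplet metric at least 50%, with more than 300 cells in each of four replicates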;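 also: plate controls were DMSO with oleic acid for no effect and 5 µM Triacsin-C for full effect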
AML12 tox img: AML12 hepatocyte cytotoxicity (counter-screen). shares compounds with Lipid droplet. AML12 mouse hepatocytes, DAPI nuclear morphology cytotoxicity imaging; stronger effect = higher value; cells fed 100 µM oleate overnight. z-score at 5 µM. 3% of 870 active; in the data active = z-score above about 6.3;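 also: compound exposure lasted overnight at 37 °C before fixation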
AML12 tox ATP: AML12 hepatocyte cytotoxicity, confirmed; 530 tested, under 10 active; shares compounds with Lipid droplet; AML12 mouse hepatocyte viability, ATP luminescence; cells loaded with 100 µM oleic acid; cytotoxicity, % at 50 µM; AID 463219;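 active = cytotoxicity above 50% in each of four replicates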;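 also: compound exposure lasted overnight at 37 °C before the ATP read; 0% = DMSO-treated cells and 100% = wells with no cells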
Active calls of the source: *; / = no result shown.

SMILES	sPLA2-III inh	Arrestin-AP2 inh	PfM18AAP inh	Lipid droplet	HTR2A ag	NRP1-CendR mod	Lipid drop inh	AML12 tox img	AML12 tox ATP
CC(=O)Nc1ccc(SC[C@H](Cc2ccccc2)N2CC[C@@H](O)CCC2=O)cc1	-1	0	/	/	-2	22	/	/	/
CCCCCc1cc(=O)oc2c(C(CCN3CCCC(C)C3)c3cc(OC)c(OC)c(OC)c3)c(OC)cc(OC)c12 (stereo not given)	/	-5	/	19	-5	-3	/	/	/
COc1cccc(CNC(=O)C2CCCN(S(=O)(=O)c3c(C)noc3/C=C/N(C)C)C2)c1 (stereo not given)	0	-3	5	74*	-11	7	80*	-0.47	13
C[C@H]1C2CC(OC(=O)Nc3ccc(C#N)cc3)C(C2)[C@H]2CCCCN21 (stereo not given in full)	-3	/	/	/	/	/	/	/	/
c1cc[n+](CCC[n+]2ccccc2)cc1	16	-34	0	56*	1	-6	35	-0.4	/
COc1ccc(C[C@H]2CN3C(=NC[C@H]3Cc3ccccc3)N2CCNC(=O)c2ccc(C)c(Br)c2)cc1	/	21	/	54*	-8	6	-3	-0.018	/
CCOc1ccc(-n2c(SCC(=O)Nc3ccc(CC)cc3)nc3n[nH]c(C)c3c2=N)cc1	-2	-8	0	51*	-1	1	3	-0.83	/
CCOc1cc2c(cc1OCC)C(c1ccccc1OC)OC(=O)C2 (stereo not given)	-5	15	-2	51*	2	-1	79*	-0.96	3
CC(C)C[C@H](NC(=O)c1cccs1)C(=O)N1CCC[C@H]1C(=O)NCc1ccccc1	8	/	/	/	/	/	/	/	/
O=S(=O)(c1ccc(Br)cc1Cl)N1CCN(CCO)CC1	-4	5	-1	2	-3	4	/	/	/
CC(C)Oc1ccccc1/C=N/Nc1ccccc1[N+](=O)[O-]	4	3	1	95*	-1	9	115*	0.61	/
COCc1ccc(C(=O)NC2CCCc3c2cnn3-c2ccc(C)c(C)c2)o1 (stereo not given)	-5	-8	-4	61*	-3	3	100*	0.58	13
N#Cc1ccccc1CSc1ccccn1	5	19	0	-22	1	-4	/	/	/
O=C(CSc1nnc(-c2cccnc2)n1-c1ccc(Cl)cc1)c1ccc(F)cc1	-36	/	/	/	/	/	/	/	/
Nn1c(SCC(=O)Nc2ccc(OCc3ccccc3)cc2)nnc1-c1cc(-c2ccccc2)n[nH]1	7	/	/	/	/	/	/	/	/
CCCC#C/C(CCC)=C1\c2ccccc2C(=O)N1c1ccccc1	-3	/	/	/	/	/	/	/	/
COC(=O)C1CN(CCc2ccccc2)CCS(=O)(=O)N1Cc1ccccc1F (stereo not given)	-1	/	/	/	/	/	/	/	/
CCOc1ccc(OCC(=O)Nc2ccc(OC)cc2)cc1	-2	10	1	-11	0	-5	/	/	/
CC(C)n1c(-c2ccccc2F)n[nH]c1=S	8	22	6	/	4	-11	/	/	/
COc1ccc(CC(=O)OCC(=O)N2N=C(c3ccccc3)CC2c2ccc(OC)cc2)cc1 (stereo not given)	-9	-16	-3	82*	-2	-3	107*	-0.45	/
CC1CCCCN1S(=O)(=O)c1ccc(N(C(=O)c2cnccn2)C(C(=O)NC2CCCC2)c2cccs2)cc1 (stereo not given)	-5	-2	0	-11	-3	-2	/	/	/
Cc1cc(C)c2nc(SCC(=O)N3CC(=O)Nc4ccccc43)c(C#N)cc2c1	0	3	-9	163*	0	-23	-307	22*	/
Cc1cc(NC(=O)c2ccc(Cl)cc2)cc(C)c1OCC(=O)N1CCOCC1	0	16	0	41	-2	21	/	/	/
CC1(C(=O)Nc2cccnc2)Cc2c(-c3cccc(C(F)(F)F)c3)ccnc2O1 (stereo not given)	-12	/	/	/	-3	-2	/	/	/
Fc1cccc(C2NC(=S)NC3=C2N2CCC3CC2)c1 (stereo not given)	4	10	10	/	3	9	/	/	/
SMILES	sPLA2-III inh	Arrestin-AP2 inh	PfM18AAP inh	Lipid droplet	HTR2A ag	NRP1-CendR mod	Lipid drop inh	AML12 tox img	AML12 tox ATP
CCOc1ccc(CCNC(=O)c2cc(-c3ccccc3)c(N3CCOCC3)s2)cc1OCC	4	-2	-11	100*	/	9	112*	-0.1	-13
CSc1ccccc1NC(=O)C1=CC(c2cccs2)=NS(=O)(=O)N1C	-7	1	7	74*	1	2	105*	0.14	14
COc1cc(SC)ccc1C(=O)OC(C)C(=O)Nc1ccc(NC(C)=O)cc1 (stereo not given)	-2	21	-9	59*	0	11	87*	-0.92	12
N/C(=N\c1nc2c(c(=O)[nH]1)CCCC2)Nc1ccc(Oc2ccccc2)cc1	4	18	3	61*	0	2	41	1.1	/
CCOc1ccc(CCNC(=O)CS(=O)Cc2nc(-c3ccc(OC)c(OC)c3)oc2C)cc1OCC (stereo not given)	0	28	-2	58*	-2	11	74*	-0.34	17
COC1=C[C@H](C(=O)NCCOC(C)=O)[C@H](C)[C@@H](c2ccccc2)CC1=O	3	/	/	/	/	/	/	/	/
CC(C)c1ccc(NC(=O)CSc2nc3ccccc3nc2N2CCCC2)cc1	-7	17	10	70*	-2	-10	105*	0.32	6
CCc1cc(SC#N)cc(C)c1NC(=O)CCl	15	10	-1	68*	5	1	58	4.3	/
O=C(CN(CC1CCCO1)S(=O)(=O)c1ccc(S(=O)(=O)NC2CC2)cc1)Nc1ccccc1 (stereo not given)	-23	-10	-6	95*	-2	-2	107*	-0.073	18
O=C(NN1CCCCC1)c1cccc2ccccc12	1	7	2	-10	0	5	/	/	/
CN[C@H]1C[C@H]2c3[nH]c4c(-c5ccccc5)cccc4c3CCN2C[C@H]1[C@H](C)O	-7	/	/	/	/	/	/	/	/
CCOc1ccc(CCNC(=O)Cn2cccc2C(=O)c2ccccc2C)cc1OCC	-9	4	1	101*	0	2	109*	0.29	16
